# Experimental data from PubChem BioAssay AID504390 (Broad Institute, 2011).
# The source made the active and inactive calls.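 The calls were made as follows: active = signal-lowering compounds whose fitted half-maximal concentration is at most ten times the top tested dose; inconclusive = flat fit at 30 to 70% inhibition, or poor fit; inactive = the rest.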
# Tested on: S. cerevisiae GRE-lacZ reporter, Hsp90 function, luminescence
# Experiment: yeast GRE-lacZ reporter Hsp90 inhibition – S. cerevisiae, luminescence, dry powder, set 2, dose response (AID 504390)
# Conditions: not given
# Outline: (§1)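 Material: Saccharomyces yeast reporter strain, glucocorticoid response element driving β-galactosidase | Buffer or medium: SD-ADE yeast medium | Probe or stimulus: DOC steroid, 20 µM stock | Dosing: Compounds delivered by pin transfer | Times: 75 min treatment at 30 °C with agitation | Technique: β-galactosidase luminescence after 25 min development at 30 °C | Benchmarks: Radicicol 5 µM as positive control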
row,SMILES,AC50
1,COC(=O)Cn1nc(C(C)(C)C)c2ccccc21,20.7 µM
2,COC(=O)Cn1nc(C2CCCCC2)c2ccccc21,3.56 µM
3,O=C(Cn1c2ccccc2c2nc3n(c(=O)c21)CCS3)N1CCCCC1,26.1 µM
4,COC(=O)Cn1nc(-c2cccc(C)c2)c2ccccc21,3.59 µM
5,COC(=O)Cn1nc(-c2cccc(OC)c2)c2ccccc21,4.18 µM
6,COC(=O)Cn1nc(-c2ccccc2)c2cccnc21,25.8 µM

# Tested on: not listed separately
# Experiment: as above
# Conditions: S. cerevisiae GRE-lacZ reporter, Hsp90 function, luminescence; at 26 µM (top of the series)
# Outline: as §1
row,SMILES,"activity change, negative = inhibition"
1,COC(=O)Cn1nc(C2CC2)c2ccccc21,-20.4% (inactive)
2,O=C(O)Cn1c2ccccc2c2nc3n(c(=O)c21)CCS3,10.8% (inactive)
3,O=C(Cn1c2ccccc2c2nc3n(c(=O)c21)CCS3)N1CCC(F)(F)C1,29.5% (inactive)
4,O=C(Cn1c2ccccc2c2nc3n(c(=O)c21)CCS3)N1CC=CC1,20.7% (inactive)
5,COC(=O)n1nc(-c2ccccc2)c2ccccc21,10.4% (inactive)
6,O=C(Cn1c2ccc(F)cc2c2nc3n(c(=O)c21)CCS3)N1CCCC1,39.4% (inactive)
7,O=C(Cn1c2ccccc2c2nc3n(c(=O)c21)CCS3)N1CCC(F)(F)CC1,4.34% (inactive)
8,CCc1nn(CC(=O)OC)c2ccccc12,35.3% (inactive)
9,c1ccc(-c2nn(Cc3nnco3)c3ccccc23)cc1,-30.7% (inactive)
10,CC1(O)CN(C(=O)Cn2c3ccccc3c3nc4n(c(=O)c32)CCS4)C1,25.6% (inactive)
11,O=C(Cn1c2ccccc2c2nc3n(c(=O)c21)CCS3)N1CCCC1,-14.7% (inactive)
12,CN1CCN(C(=O)Cn2c3ccccc3c3nc4n(c(=O)c32)CCS4)CC1,52.6% (inactive)
